Usually IC50 stands for the point on the concentration scale where inhibition reaches its midpoint. For orientation: EC50 means the concentration giving half of the maximal effect. Low readings indicate greater potency, high ones weaker potency.

Among the data in ChEMBL document CHEMBL1149284, “Discovery of pyrano[3,4-b]indoles as potent and selective HCV NS5B polymerase inhibitors” (J Med Chem, 2004) are IC50, Activity and EC50 values, retold here.

The nature of data set [1]: Inhibition of HCV NS5B polymerase. Set-up: species or system Hepacivirus hominis. In outline:
(§1)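 In vitro nucleotide incorporation assay using functionally active recombinant NS5B with a hairpin-like primed RNA substrate. Controls: enzyme without compound (positive) and enzyme with basilen blue (negative). Result reported as IC50.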

The nature of data set [2]: Cytotoxicity against Huh7 cells by MTS assay. The format is cell-based. The settings on record: human, huh-7. In outline: (§2)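 MTS metabolic assay run on rapidly dividing and on stationary cells.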
In general terms: Formazan colour is commonly taken as a measure of viable cells.

Data set [3] can be described thus: Inhibition of HCV 1a NS5B polymerase. Set-up: species or system Hepatitis C virus subtype 1a. In outline:
(§3)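 In vitro nucleotide incorporation assay using functionally active recombinant NS5B enzyme and a hairpin-like primed RNA substrate. Enzyme without compound served as the positive control, and enzyme with basilen blue dye as the negative control. IC50 values were determined.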

Data set [4] concerns Hepatitis C virus. Description: Inhibition of HCV 1b NS5B polymerase. Details: species or system Hepatitis C virus subtype 1b. In short, it runs like this: as §1
A short description of data set [5]: Inhibition of HCV 3a NS5B polymerase. Details: species or system Hepatitis C virus subtype 3a. In short, it runs like this: as §3
Data set [6] relates to Hepatitis C virus. Kind of data set: Reduction of viral RNA in Huh7 cells containing HCV sub-genomic replicon after 3 days. Type of data set: functional, organism-based, Hepacivirus hominis. The settings on record: Huh-7, 72 h. A general note: Replicon systems follow genome replication, usually without infectious particles.
For data set [7], the species on record is Homo sapiens. Description: Inhibition of human mitochondrial DNA polymerase gamma up to 80 uM.
Data set [8] concerns Hepatitis C virus. Description: Reduction of viral protein in Huh7 cells containing HCV sub-genomic replicon after 3 days. The settings on record: Hepacivirus hominis; Huh-7. The format is functional, organism-based.
Data set [9] concerns the target DNA polymerase beta (Homo sapiens, UniProt P06746). Kind of data set: Inhibition of human DNA polymerase beta.
A short description of data set [10]: Inhibition of calf thymus polymerase alpha. Details: species or system Bos taurus.
Data set [11] can be described thus: Inhibition of HIV reverse transcriptase. Set-up: species or system Human immunodeficiency virus.
In data set [12] the test system is Vero. Description: Cytotoxicity against Vero cells by MTS assay. To be noted: chlorocebus sabaeus. Type of data set: cell-based. In outline: as §2
The nature of data set [13]: Inhibition of helicase. Details: species or system Homo sapiens.

Active and inactive are the calls of the source. The calls are words filed in the database; no cut-off is given here.

Molecule `CCC[C@]1(CC(=O)O)OCCc2c1[nH]c1c(C)cc(F)c(C#N)c21` gave a half-maximal inhibitory concentration (IC50) in data set [1] of 80 nM. The same molecule returned an Activity in data set [2] of more than 50 µM.
On to `CCCC1(CC(=O)O)OCCc2c1[nH]c1c(C)cc(F)c(C#N)c21` (centres undefined), for which half-maximal inhibition in data set [1] (IC50) was put at 120 nM.
For `CCC[C@]1(CC(=O)O)OCCc2c1[nH]c1c(F)ccc(C#N)c21`, the midpoint of inhibition in data set [1], the IC50, lay at 440 nM. Also, in [2], the Activity was more than 50 µM.
Regarding `CCC[C@]1(CC(=O)O)OCCc2c1[nH]c1c(C)ccc(C#N)c21`, the IC50 in [1] came out at 330 nM; in data set [3], 300 nM; in data set [4], 300 nM; in [5] it was 300 nM. In data set [6], this molecule came in with an EC50 of 4.8 µM. In addition, in data set [7], the outcome was inactive. Also, the Activity entry in data set [8] is “Dose-dependent effect”.
As for `CCC[C@@]1(CC(=O)O)OCCc2c1[nH]c1c(C)cc(F)c(C#N)c21`, the IC50 in [1] came to 630 nM. The Activity in [2] is more than 50 µM.
As to `CCC[C@@]1(CC(=O)O)OCCc2c1[nH]c1c(Cl)ccc(CC)c21`, the IC50 in data set [1] is more than 15000 nM. This molecule also showed an Activity in data set [2] of more than 50 µM.
Taken in the same sequence, the figures for `CCCC1(CC(=O)O)OCCc2c1[nH]c1c(C)ccc(C#N)c21` (single isomer, unassigned) were 2400 nM and more than 50 µM.
Take `CCCC1(CC(=O)OCC)OCCc2c1[nH]c1c(C)ccc(C#N)c21` (centres undefined): the IC50 in data set [1] was more than 30000 nM.
Regarding `CCc1ccc(Cl)c2[nH]c3c(c12)CCOC3(CC)CC(=O)O` (centres undefined), in data set [1], the IC50 is more than 30000 nM.
`CCC[C@@]1(CC(=O)O)OCCc2c1[nH]c1c(Cl)ccc(Cl)c21` returned an IC50 in [1] of 1100 nM. In [2], this molecule displayed an Activity of 49 µM.
In data set [1], `CCCC1(CC(=O)O)OCCc2c1[nH]c1c(C)ccc(C#N)c21` (centres undefined) gave an IC50 of 570 nM.
As to `CCC[C@@]1(CC(=O)O)OCCc2c1[nH]c1c(F)ccc(C#N)c21`, in data set [1], the IC50 amounted to 5200 nM. Further, in data set [2], the Activity is more than 50 µM.
With `CCCC1(CC(=O)O)OCCc2c1[nH]c1cccc(Cl)c21` (centres undefined), in [1], the IC50 is 6000 nM.
As for `CCCC1(CC(=O)O)OCCc2c1[nH]c1c(Cl)ccc(CC)c21` (centres undefined), the IC50 in data set [1] is 3000 nM; in data set [9], more than 100 µM; in [10], more than 100 µM; in [11] it was more than 100 µM; in data set [13], more than 75 µM. In addition, the Activity result in [12] and in data set [2] was “Not Active” in each case.
With `CCCC1(CC(=O)O)OCCc2c1[nH]c1c(F)ccc(C#N)c21` (centres undefined), in data set [1], half-maximal inhibition (IC50) was put at 1000 nM.
In turn, `CCC[C@]1(CC(=O)O)OCCc2c1[nH]c1c(Cl)ccc(Cl)c21` displayed an IC50 in [1] of 60 nM. The Activity in data set [2] came to 33 µM.
Molecule `CCCC1(CC(=O)O)OCCc2c1[nH]c1c(Cl)ccc(Cl)c21` (centres undefined) returned an IC50 in data set [1] of 270 nM.
On to `CCC[C@]1(CC(=O)O)OCCc2c1[nH]c1c(Cl)ccc(CC)c21`, for which the IC50 in data set [1] turned out to be 2000 nM. In [2], this molecule had an Activity of more than 50 µM.
